Results from different studies.
Lines come from different studies, so protocols differ.
Target: Mitogen-activated protein kinase kinase kinase 9 (MAP3K9, Homo sapiens, UniProt P80192)
Read-out: enzyme activity
Mode: inhibitor

Compound | assay | conditions | remaining activity [%]
O=C(NCCCNc1ccnc(Nc2cccc(NC(=O)N3CCCC3)c2)n1)C1CCC1 | radiometric | 1 µM | 79
COc1cc(Nc2cnc(C#N)c(O[C@H](C)CN(C)C)n2)ncc1-c1cnn(C)c1 | radiometric | 10 µM | 48
O=C(Nc1cnn(-c2csc(C(=O)NC3COC3)c2)c1)Nc1c(F)cccc1Cl | – | 5 µM | 88.5
CC(C)(O)[C@H]1CC[C@H](Nc2ccc3ncc(-c4cccc(C(F)(F)F)c4)n3n2)CC1 | – | 1 µM | 77
CCCOc1ccc(OC)c(F)c1C(=O)c1ccc(C(=O)N[C@@H]2CNC[C@H]2NC(=O)c2ccc3[nH]ncc3c2)cc1 | – | 10 µM | 32
COc1cc(Cl)c(C(=O)N[C@@H](CN[C@H]2CC[C@@H](N)CC2)Cc2ccc(C#N)cc2)cc1-c1ccc(CN[C@H](C)c2ccc(C)cc2)o1 | – | 1 µM | 97
Cc1cnc(NC2CCOCC2)nc1-n1cnc(C(=O)NC(CN)c2cc(F)cc(Cl)c2)c1 (stereo not shown) | radiometric | 1 µM | 94
Cc1sc(C(=O)NC2COC2)cc1-n1cc(NC(=O)Nc2c(F)cccc2Cl)cn1 | – | 10 µM | 87.5
FC(F)c1nc2ccccc2n1-c1nc(N2CCOCC2)nc(N2CCOCC2)n1 | – | 10 µM | 86
Cc1nn(CC(F)(F)F)cc1Nc1nccc(NCc2ccc(S(N)(=O)=O)cc2)n1 | radiometric | 1 µM | 97
Cc1ccc(C(=O)Nc2ccc(CN3CCN(C)CC3)c(C(F)(F)F)c2)cc1C#Cc1cnc2cccnn12 | – | 23.5 nM | 96
NS(=O)(=O)c1ccc(CNc2ccnc(Nc3cccc(CN4CCOCC4)c3)n2)cc1 | radiometric | 1 µM | 81
CCN(CC)c1ccc(C2=NNC(=O)CC2C)cc1[N+](=O)[O-] (stereo not shown) | – | 10 µM | 100
CN1CCc2cc(Nc3ncc(C4CC4)c(NCCCNC(=O)C4CCC4)n3)ccc2C1 | radiometric | 1 µM | 14
CC(C)(C)c1nc(-c2cccc(NS(=O)(=O)c3c(F)cccc3F)c2F)c(-c2ccnc(N)n2)s1 | radiometric | 1 µM | 70
Cc1nn(CC(F)(F)F)cc1Nc1ncc(C2CC2)c(NCc2ccc(S(N)(=O)=O)cc2)n1 | radiometric | 1 µM | 90
CC(C)(C)c1nc2c(s1)c1nc(N)ncc1c1ccc(NS(=O)(=O)c3c(F)cccc3F)c(F)c12 | radiometric | 1 µM | 66
Cc1nn(CC(F)(F)F)cc1Nc1ncc(Br)c(NCCc2cnc[nH]2)n1 | radiometric | 1 µM | 30
Oc1cccc(-c2nc(N3CCOCC3)c3oc4ncccc4c3n2)c1 | – | 10 µM | 65
